Experimental data collected from several papers.
Compare with care: the assays were run in different laboratories.
CDK7 with cyclin H: Cyclin-dependent kinase 7, with cyclin H (CDK7, Homo sapiens, UniProt P50613)
MTNR1B: Melatonin receptor type 1B (MTNR1B, Homo sapiens, UniProt P49286)
BAZ1A: Bromodomain adjacent to zinc finger domain protein 1A (BAZ1A, Homo sapiens, UniProt Q9NRL2)

| Compound | target | test | system | conditions | endpoint | result |
| --- | --- | --- | --- | --- | --- | --- |
| C[C@@H]1C(=O)O[C@H]2C[C@@]34[C@H]5C[C@@H](C(C)(C)C)[C@]36[C@@H](OC(=O)[C@@H]6O)O[C@@]4(C(=O)O5)[C@]21O | CDK7 with cyclin H | enzyme activity, inhibitor, ADP detection |  | 10 µM | inhibition | 35.3% |
| CCc1ccc2scc(CCNC(C)=O)c2c1 | MTNR1B | cAMP, agonist, TR-FRET | CHO-K1 | 20 min | Emax | 75% |
| Cc1ccc(S(=O)(=O)NCC(=O)N2CCC[C@H]2C(=O)N[C@@H](CCCN=C(N)N)C(=O)Nc2ccc([N+](=O)[O-])cc2)cc1 | Prothrombin (F2, Homo sapiens, UniProt P00734) | enzyme activity, substrate, absorbance |  |  | Km | 26.3 µM |
| COc1cc2c(CCNC(C)=O)c[nH]c2cc1I | MTNR1B | GTPγS binding, agonist, radiometric |  | cell membranes | Emax | 97% |
| C[C@]12CC[C@@H]3c4ccc(O)cc4CC[C@H]3[C@@H]1CC[C@@H]2O | CDK7 with cyclin H | enzyme activity, inhibitor, ADP detection |  | 10 µM | inhibition | 38.3% |
| COc1ccc2ncn(CCNC(C)=O)c2c1 | MTNR1B | GTPγS binding, agonist, radiometric |  | cell membranes | Emax | 89% |
| COc1cc2c(NC3CCN(C(C)C)CC3)nc(C3CCCCC3)nc2cc1OCCCN1CCCC1 | Histone-lysine N-methyltransferase EHMT2 (EHMT2, Homo sapiens, UniProt Q96KQ7) | thermal stability, DSF |  | 100 µM | ΔTm | 4 °C |
| Cc1cc2c(cc1N1C(=O)c3cccc4c(Cl)ccc(c34)C1=O)n(C)c(=O)n2C | BAZ1A | thermal stability, DSF |  | 10 µM | ΔTm | -1 °C |
| Cc1cnc(Nc2ccc(OCCN3CCCC3)cc2)nc1Nc1cccc(S(=O)(=O)NC(C)(C)C)c1 | BAZ1A | thermal stability, DSF |  | 10 µM | ΔTm | 0.23 °C |
| COc1cc(/C=C/C(=O)O)ccc1O | CDK7 with cyclin H | enzyme activity, inhibitor, ADP detection |  | 10 µM | inhibition | -9.7% |
| ON=CC1=C(C=Cc2ccccc2)CCC1 | Fibroblast growth factor 23 (Homo sapiens, UniProt Q9GZV9) | thermal stability, DSF |  | 200 µM | ΔTm | 16.5 °C |
| c1ccc(-c2nc(NCC(c3ccccc3)c3ccccc3)c3ccccc3n2)cc1 | Sodium-dependent dopamine transporter (Slc6a3, Rattus norvegicus, UniProt P23977) | transporter uptake, inhibitor, radiometric |  | 12.8 µM | remaining activity | 30% |
| CC/C(=C(/CC)c1ccc(O)cc1)c1ccc(O)cc1 | CDK7 with cyclin H | enzyme activity, inhibitor, ADP detection |  | 10 µM | inhibition | 14.7% |
| COCC(CNC(C)=O)c1cccc2ccc(OC)cc12 (centres unmarked) | MTNR1B | cAMP, agonist, TR-FRET | CHO-K1 | 20 min | Emax | 67% |
